# This is a sample that favours compounds with a hit; in the whole collection about 2.1% have one here.
# EBI2 block: EBI2 receptor antagonists, beta-arrestin recruitment, primary screen, cell-based, luminescence, 7a,25-OHC stimulation, uHTS; G-protein coupled receptor 183 (Homo sapiens), P32249; 7a,25-OHC stimulated; inhibition, % at 5 µM; AID 651636, 2012; 360,000 tested, 0.81% active; in the data active = inhibition above about 38%;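 also: enzyme fragment complementation signal reports receptor beta-arrestin coupling in cells; 0% = agonist plus DMSO wells and 100% = wells without agonist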
# HTR2A ag: mouse Htr2a agonists via beta-arrestin recruitment, primary screen, cell-based, luminescence | 5-hydroxytryptamine receptor 2A (Mus musculus), P35363 | CHO-K1 mHTR2A beta-arrestin complementation; percent of 30 µM serotonin response | activation, % at 7.6 µM | 360,000 tested, 0.66% active | AID 624169, 2012;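 active = activation above a run cutoff, the mean activation of all tested compounds plus 3 SD, cut at about 14% in these data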;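 also: 0% = plate median of compound wells and 100% = 30 µM serotonin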
# CXCR6 inh: CXCR6 receptor inhibitors, primary screen, cell-based, beta-arrestin, luminescence, CHO-K1 PathHunter, 1536-well; inhibition, % at 20 µM; 360,000 tested, 0.36% active; AID 602244, 2012; in the data active = inhibition above about 34%, passing the limit was not always enough;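 also: antagonist mode with CXCL16 agonist at 10 nM final; 0% = 10 nM CXCL16 with DMSO and 100% = unstimulated wells without agonist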
# Target sequence (O00574 whole entry, looked up): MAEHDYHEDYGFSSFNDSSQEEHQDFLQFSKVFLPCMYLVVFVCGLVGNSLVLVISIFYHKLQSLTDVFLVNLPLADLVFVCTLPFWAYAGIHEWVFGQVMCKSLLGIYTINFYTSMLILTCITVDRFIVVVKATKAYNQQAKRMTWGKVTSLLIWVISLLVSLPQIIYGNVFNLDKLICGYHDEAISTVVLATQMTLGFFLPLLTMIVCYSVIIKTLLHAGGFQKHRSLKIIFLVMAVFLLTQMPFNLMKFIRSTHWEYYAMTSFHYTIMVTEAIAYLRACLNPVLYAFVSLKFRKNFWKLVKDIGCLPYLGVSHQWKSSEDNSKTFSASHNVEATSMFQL
# CCR6 antag: CCR6 receptor antagonists, primary screen, cell-based, CHO-K1, luminescence, beta-arrestin, uHTS | 340,000 tested, 0.49% active | CHO-K1 CCR6 PathHunter beta-arrestin, CCL20-stimulated | inhibition, % at 20 µM | C-C chemokine receptor type 6 (Homo sapiens), P51684 | AID 493098, 2011;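 active = compounds whose inhibition of the agonist-driven luminescence signal at 20 µM reaches about 50%, limit read from the data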;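 also: cells stimulated with CCL20 at 14 nM final; plate controls were DMSO with CCL20 for no effect and DMSO without agonist for full effect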
# APJ antag: antagonists of human apelin receptor APJ, primary screen, CHO-K1 cells, beta-arrestin complementation, luminescence; P35414; inhibition, % at 20 µM; 330,000 tested, 0.32% active;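 active = inhibition above about 40% at 20 µM, limit read from the data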;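 also: cells challenged with 10 nM apelin-13 agonist together with compound; plate controls were apelin-13 plus DMSO wells for no effect and DMSO wells lacking apelin-13 for full effect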
# APJ agonist: agonists of human apelin receptor APJ, primary screen, CHO-K1 cells, PathHunter beta-arrestin, luminescence; P35414; 330,000 tested, 0.11% active; activation, % at 20 µM; 0% DMSO wells, 100% apelin;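 active = activation more than six SD over the plate average, tested at 20 µM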;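 also: 0% = DMSO alone and 100% = apelin-13 at 10 nM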
#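 Test system: CHO-K1 APJ beta-arrestin complementation cell line. Amount: cell density 1000 per well. Controls: DMSO negative, 10 nM Apelin-13 positive. Signal: luminescent beta-gal fragment complementation, chemiluminescent substrate. Read-out basis: agonist-driven arrestin binding to APJ. Timing: compound stimulation 90 min at 25 °C, detection 60 min.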
# OPRM1 ag: OPRM1 agonists via beta-arrestin recruitment, confirmation, counter-screen for mouse HTR2A agonist project, cell-based, luminescence, single concentration. shares compounds with HTR2A ag. U2OS OPRM1 beta-arrestin PathHunter; DMSO 0%, DAMGO 9.3 µM 100%. activation, % at 9.3 µM. 2,300 tested, 5.3% active. AID 624380, 2012;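 active = mean activation above the mean of DMSO-only wells plus 3 SD, cut at about 0.5% in these data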
# m5-HT2A ag conf: mouse HTR2A agonists, beta-arrestin recruitment, confirmation, cell-based, luminescence, CHO-K1 PathHunter, triplicate; shares compounds with HTR2A ag; 2,300 tested, 19% active; AID 624381, 2012; DMSO 0%, 30 µM serotonin 100%; activation, % at 7.6 µM;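 active = mean activation across triplicates above the hit threshold derived in the original primary screen, cut at about 15% in these data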
# An asterisk follows results filed as active; / = not tested or not shown.
SMILES,EBI2 block,HTR2A ag,CXCR6 inh,CCR6 antag,APJ antag,APJ agonist,OPRM1 ag,m5-HT2A ag conf
COc1ccc(-c2nc(CS(=O)CC(=O)N3CCN(C)CC3)c(C)o2)cc1OC (stereo unspecified),3,-3,-1,-1,-17,1,/,/
NCCc1nc(-c2ccccc2)cs1,-4,35*,7,-4,6,3,-1,14
COc1ccc(C(=O)c2sc3nc(-c4ccccc4)ccc3c2N)cc1,11,4,-4,-17,8,0,/,/
C[C@@H]1CN([C@@H](C)CO)S(=O)(=O)c2ccc(-c3ccccc3)cc2O[C@@H]1CN(C)Cc1ccccc1C(=O)O,-3,19*,8,/,/,/,-1,-1
Nc1ccc(C(=O)N/N=C\C=C\c2ccc([N+](=O)[O-])cc2)cc1,-26,17*,-8,-6,-28,9,0,4
Cc1ccc(-c2noc(CSc3nnc(Cc4ccccc4)n3-c3ccc(Cl)cc3)n2)cc1,15,-7,19,21,7,-7,/,/
O=C(c1ccc(Br)o1)N1CCN(Cc2ccc3c(c2)OCO3)CC1,3,17*,0,13,12,1,0.8*,20*
CC1=C(C(=O)N(C(C)C)C(C)C)CC(CC(=O)NCCN2CCOCC2)C(=O)N1CCC1=CCCCC1 (stereo unspecified),-5,16*,0,/,/,/,0,-4
CCc1nc2c3cnn(-c4cc(Cl)ccc4C)c3ncn2n1,1,16*,-5,2,4,-2,-1,-3
C[C@H](CO)N1C[C@H](C)[C@@H](CN(C)S(=O)(=O)c2ccc(F)cc2)Oc2ccc(NC(=O)c3ccncc3)cc2C1=O,-5,7,-5,-4,1,-2,/,/
Cc1ccccc1-c1ccc(/C=C2/SC(N3CCOCC3)=NC2=O)o1,-3,21*,3,15,-14,0,-1,89*
O=C(CSc1nnc(COc2ccccc2)n1-c1ccccc1)c1ccccc1,3,-6,-2,14,-5,-3,/,/
O=C(CC1CS(=O)(=O)CC1CC(=O)Oc1ccccc1F)Oc1ccccc1F (stereo unspecified),15,16*,4,9,-24,-1,0,-2
CCSc1nc2ccccc2n1C(=O)/C=C/c1ccc(OC)c(OC)c1,33,2,18,48,15,2,/,/
CCCCCC(=O)Nc1ccc2ccccc2c1,11,0,-7,15,-5,0,/,/
Cn1c(NCc2ccccc2O)nc2ccccc21,-3,-4,0,-5,-12,-5,/,/
CCOc1ccc(-c2cc(C(=O)N3CCCC3)c3ccccc3n2)cc1,-3,15*,-7,11,12,-3,-1,-2
NNC(=S)Nc1ccc(S(=O)(=O)N2CCOCC2)cc1,39,-1,-20,9,-28,2,/,/
CCCCNCc1cccn1-c1ccccc1,9,4,0,10,5,-5,/,/
CC(=O)Nc1ccc(S(=O)(=O)N2CCN(C(=O)Cc3ccccc3)CC2)cc1,0,17*,0,12,-15,3,0,-2
CC(C)(C)n1nnnc1C(C1CC1)N1CCN(C/C=C/c2ccccc2)CC1 (stereo unspecified),1,20*,0,/,/,/,0,35*
O=C(Nc1n[nH]c(=S)s1)c1ccc2ccccc2c1,-5,18*,-12,-2,-12,3,0,2

# Bioassay records from PubChem BioAssay.
